From ChEMBL document CHEMBL1142929, “The use of aminoglycoside derivatives to study the mechanism of aminoglycoside 6'-N-acetyltransferase and the role of 6'-NH2 in antibacterial activity” (2007) come the findings set out here.

For test [1], the system named is Escherichia coli. Nature of the test: Antibacterial activity against kanamycin-resistant Escherichia coli pETAACWT at 30 ug/disc […]. It counts as functional, organism-based.
For test [2], the system named is Escherichia coli. Nature of the test: Antibacterial activity against kanamycin-resistant Escherichia coli JR66 at 30 ug/disc […]. It counts as functional, organism-based.
Test [3] deals with Escherichia coli. Nature of the test: Antibacterial activity against kanamycin-resistant Escherichia coli JR67 at 30 ug/disc […]. It counts as functional, organism-based.
The test system of test [4] is Escherichia coli. Nature of the test: Antibacterial activity against gentamycin-resistant Escherichia coli JR88 at 30 ug/disc […]. It counts as functional, organism-based.
Test [5] concerns Staphylococcus aureus. In words: Antibacterial activity against Staphylococcus aureus at 30 ug/disc […]. It counts as functional, organism-based. The conditions noted are these: in the assay text read “paper disc method” for “dilution method”. A digest of the protocol: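 Disc diffusion on LB solid medium with 30 µg compound per paper disc; growth inhibition of the S. aureus strain (sensitive to usual antibiotics) scored visually.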

Test [6] deals with Enterococcus faecium. Nature of the test: Inhibition of Enterococcus faecium aminoglycoside 6'-N-acetyltransferase.
Test [7] deals with Escherichia coli. Nature of the test: Antimicrobial activity against Escherichia coli MG1655 by dilution method. It counts as functional. Put shortly: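 MIC by standard broth dilution: overnight MG1655 cultures in LB (aminoglycoside-sensitive strain) diluted 100-fold, growth read as OD at 600 nm.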
In test [8] the test system is Escherichia coli. Nature of the test: Antibacterial activity against kanamycin-resistant Escherichia coli pSF815A-1 at 30 ug/disc […]. It counts as functional, organism-based.

Active and inactive are the calls of the source. The calls are words filed in the database; no cut-off is given here. Bounds are passed on as bounds.

For `[N-]=[N+]=NCC(=O)NC[C@H]1O[C@H](O[C@H]2[C@H](O)[C@@H](O)[C@H](N)C[C@@H]2N)[C@H](N)[C@@H](O)[C@@H]1O`, the result in test [1], in test [2], in test [3], in test [4], in test [5] and in test [6] was inactive.
For orientation: MIC means the lowest concentration found to suppress growth. Low values mean greater potency, high ones weaker potency. With `NC[C@H]1O[C@H](O[C@H]2[C@H](O)[C@@H](O)[C@H](N)C[C@@H]2N)[C@H](N)[C@@H](O)[C@@H]1O` [NEAMINE], the minimum inhibitory concentration (MIC) in test [7] was below 6.25 µg/mL.
Consider `N[C@H]1[C@@H](O[C@H]2[C@H](O)[C@@H](O)[C@H](N)C[C@@H]2N)O[C@H](CNC(=O)CS)[C@@H](O)[C@@H]1O`, for which the outcome in test [1], in test [2], in test [3], in test [4], in test [5] and in test [6] was inactive.
For `N[C@H]1[C@@H](O[C@H]2[C@H](O)[C@@H](O)[C@H](N)C[C@@H]2N)O[C@H](CNC(=O)c2ccccc2)[C@@H](O)[C@@H]1O`, the result in test [1], in test [2], in test [3], in test [4], in test [5] and in test [8] was inactive. Besides, the outcome in test [6] was inactive.
As to `N[C@H]1[C@@H](O[C@H]2[C@H](O)[C@@H](O)[C@H](N)C[C@@H]2N)O[C@H](CNC(=O)Cc2cccc3ccccc23)[C@@H](O)[C@@H]1O`, the result in test [1], in test [2], in test [3], in test [4], in test [5] and in test [6] was inactive.
Regarding `C#CCC(=O)NC[C@H]1O[C@H](O[C@H]2[C@H](O)[C@@H](O)[C@H](N)C[C@@H]2N)[C@H](N)[C@@H](O)[C@@H]1O`, the outcome in test [1], in test [2], in test [3], in test [4], in test [5] and in test [6] was inactive.
In the case of `NCCC(=O)NC[C@H]1O[C@H](O[C@H]2[C@H](O)[C@@H](O)[C@H](N)C[C@@H]2N)[C@H](N)[C@@H](O)[C@@H]1O`, the outcome in test [1], in test [2], in test [3], in test [4], in test [5] and in test [6] was inactive.
For `N[C@H]1[C@@H](O[C@H]2[C@H](O)[C@@H](O)[C@H](N)C[C@@H]2N)O[C@H](CNC(=O)CO)[C@@H](O)[C@@H]1O`, the result in test [1], in test [2], in test [3], in test [4], in test [5] and in test [6] was inactive. The compound also displayed a minimal inhibitory concentration (MIC) in test [7] below 25 µg/mL.
Take `NCC(=O)NC[C@H]1O[C@H](O[C@H]2[C@H](O)[C@@H](O)[C@H](N)C[C@@H]2N)[C@H](N)[C@@H](O)[C@@H]1O`: the result in test [1], in test [2], in test [3], in test [4], in test [5] and in test [6] was inactive. Besides, in test [7], the MIC was below 50 µg/mL.
